Compound activity: PubChem BioAssay, several laboratories
HTR2A ag – mouse Htr2a agonists via beta-arrestin recruitment, primary screen, cell-based, luminescence; activation, % at 7.6 µM; AID 624169, 2012; actives 0.66% (n = 360,000); CHO-K1 mHTR2A beta-arrestin complementation; percent of 30 µM serotonin response; 5-hydroxytryptamine receptor 2A (Mus musculus), P35363;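 active means activation above a run cutoff, the mean activation of all tested compounds plus 3 SD, cut at about 14% in these data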
CCR6 antag – CCR6 receptor antagonists, primary screen, cell-based, CHO-K1, luminescence, beta-arrestin, uHTS. actives 0.49% (n = 340,000). CHO-K1 CCR6 PathHunter beta-arrestin, CCL20-stimulated. inhibition, % at 20 µM;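 active means compounds whose inhibition of the agonist-driven luminescence signal at 20 µM reaches about 50%, limit read from the data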;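 further: cells stimulated with CCL20 at 14 nM final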
APJ antag – antagonists of human apelin receptor APJ, primary screen, CHO-K1 cells, beta-arrestin complementation, luminescence. actives 0.32% (n = 330,000). AID 2521, 2010. inhibition, % at 20 µM. P35414;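 active means inhibition above about 40% at 20 µM, limit read from the data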;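 further: cells challenged with 10 nM apelin-13 agonist together with compound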
EBI2 block – EBI2 receptor antagonists, beta-arrestin recruitment, primary screen, cell-based, luminescence, 7a,25-OHC stimulation, uHTS. AID 651636, 2012. inhibition, % at 5 µM. G-protein coupled receptor 183 (Homo sapiens), P32249. actives 0.81% (n = 360,000). 7a,25-OHC stimulated; in the data active means inhibition above about 38%;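 further: enzyme fragment complementation signal reports receptor beta-arrestin coupling in cells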
CXCR6 block – CXCR6 receptor inhibitors, primary screen, cell-based, beta-arrestin, luminescence, CHO-K1 PathHunter, 1536-well. C-X-C chemokine receptor type 6 (Homo sapiens), O00574. inhibition, % at 20 µM. actives 0.36% (n = 360,000). AID 602244, 2012; in the data active means inhibition above about 34%, passing the limit was not always enough;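 further: antagonist mode with CXCL16 agonist at 10 nM final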
Target sequence (O00574 whole entry, looked up): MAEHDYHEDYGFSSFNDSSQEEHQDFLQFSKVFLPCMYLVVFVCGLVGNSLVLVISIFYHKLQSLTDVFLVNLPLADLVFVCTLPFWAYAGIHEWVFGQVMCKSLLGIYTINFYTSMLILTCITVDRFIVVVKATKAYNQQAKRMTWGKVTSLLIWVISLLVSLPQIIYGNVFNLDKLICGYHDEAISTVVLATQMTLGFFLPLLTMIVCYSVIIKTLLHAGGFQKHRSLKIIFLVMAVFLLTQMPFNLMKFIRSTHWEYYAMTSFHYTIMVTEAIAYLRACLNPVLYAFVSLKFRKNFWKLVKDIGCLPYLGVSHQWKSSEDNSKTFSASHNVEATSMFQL
APJ ag – agonists of human apelin receptor APJ, primary screen, CHO-K1 cells, PathHunter beta-arrestin, luminescence | actives 0.11% (n = 330,000) | P35414 | AID 2520, 2010 | 0% DMSO wells, 100% apelin | activation, % at 20 µM;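 active means activation more than six SD over the plate average, tested at 20 µM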
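Material: engineered CHO-K1 APJ arrestin reporter cells; amount: 1000 CHO-K1 reporter cells seeded per well; incubation: compound stimulation 90 min at 25 °C, detection 60 min; signal: luminescent beta-gal fragment complementation, chemiluminescent substrate; read-out basis: APJ agonist activity; controls: DMSO-only wells as negative, 10 nM Apelin-13 as positive control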
EBI2 antag conf – EBI2 antagonist hit retest, beta-arrestin, confirmation, cell-based, single concentration, luminescence, 7a,25-OHC stimulation | shares compounds with EBI2 block | 7a,25-OHC antagonism | inhibition, % at 5 µM | actives 29% (n = 2,400) | AID 651997, 2013;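 active means inhibition of at least 50%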
EBI2 ag – EBI2 agonist activity of antagonist hits, confirmation, counter-screen for EBI2 antagonist project, cell-based, single concentration, agonist mode, luminescence. shares compounds with EBI2 block. EBI2-expressing cells, 60 min; 0% vehicle, 100% 7α,25-dihydroxycholesterol control. activation, % at 5 µM. 2,400 tested, under 10 active;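 active means activation of at least 50%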
bGal counter – E. coli beta-galactosidase enzyme inhibition, confirmation, counter-screen for EBI2 antagonist project, biochemical, luminescence, single concentration. shares compounds with EBI2 block. AID 652176, 2013. actives 1% (n = 2,400). purified beta-galactosidase, luminescent Galacton Star, 15 min. inhibition, % at 5 µM;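 active means replicate-average signal at least 3 plate SD below neutral wells, shown as high inhibition, flagging enzyme-inhibiting false positives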;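 further: higher means stronger loss of beta-gal luminescence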
Of the large screens only hits and unclear results are named; the others gave an inactive call (follow-up assays come after a bar, where shown). Only some compounds are listed: those with a hit (about 2.1% of all), similar ones and a draw of the others.

CCOc1ccc(C(=O)Nc2c(C(=O)N3CCC(N4CCCCC4)CC3)oc3ccccc23)cc1	none
COC(=O)c1ccc2nc(C3CCCCC3)c(Cc3ccccc3)n2c1	EBI2 block 51 (no result: CCR6 antag, APJ antag, APJ ag) | EBI2 antag conf 65 | EBI2 ag inactive | bGal counter inactive
N#Cc1ccc(OCC(=O)OCC(=O)NC2CC2)cc1	none
O=C(Nc1ccc(Cl)cc1)N1CCN(Cc2ccc3c(c2)OCO3)CC1	none
CCN(C(=O)COC(=O)CCc1c[nH]c2ccccc12)c1c(N)n(Cc2ccccc2)c(=O)[nH]c1=O	none
O=C(CSc1nnc(-c2ccncc2)n1Cc1ccccc1)NCCc1ccccc1	EBI2 block 53 | EBI2 antag conf inactive | EBI2 ag inactive | bGal counter inactive
O=C(CSc1ccc(F)cc1)N1CCC(c2nc3ccccc3s2)CC1	EBI2 block 46.0 | EBI2 antag conf inactive | EBI2 ag inactive | bGal counter inactive
CCOC(=O)N1CCN(C(=O)c2cccn3c(=O)c4cc(Cl)ccc4nc23)CC1	none
C#CCOc1c(Cl)cc(/C=C2/C(=O)ON=C2C)cc1OC	none
COCCN(C(=O)COC(=O)c1sccc1C)c1c(N)n(Cc2ccccc2)c(=O)[nH]c1=O	none
COc1ccccc1N1CCN(C(=O)c2oc3ccc(Br)cc3c2C)CC1	EBI2 block 75.2 | EBI2 antag conf inactive | EBI2 ag inactive | bGal counter inactive
COc1cccc(/C=C/C(=O)N2CCN(S(=O)(=O)c3ccccc3)CC2)c1OC	EBI2 block 45 | EBI2 antag conf inactive | EBI2 ag inactive | bGal counter inactive
O=C(/C=C/c1cccc(F)c1)Nc1cc(S(=O)(=O)N2CCOCC2)ccc1Cl	none
COc1cc(OC)c(/C=N/N2CCN(c3ccccc3OC)CC2)c(OC)c1	none
CCOC(=O)C1CCN(C(=O)/C=C/c2ccc(OC)cc2)CC1	EBI2 block 87.4 | EBI2 antag conf 75.1 | EBI2 ag inactive | bGal counter inactive
C(=Cc1cccnc1)c1ccncc1	none (no result: APJ antag, APJ ag)
COc1ccc(NC(=O)c2cc(-c3ccc(F)cc3OC(C)C)n[nH]2)cn1	none (no result: CCR6 antag, APJ antag, APJ ag)
CCOC(=O)C1CCN(C(=O)c2cc3cc(F)ccc3[nH]2)CC1	EBI2 block 62 | EBI2 antag conf inactive | EBI2 ag inactive | bGal counter inactive
Cc1cc(C)c(S(=O)(=O)N2CCN(C(=O)c3cc4ccccc4o3)CC2)c(C)c1	EBI2 block 90 | EBI2 antag conf 83 | EBI2 ag inactive | bGal counter inactive
CCCS(=O)(=O)NC(=O)C1(C)CCN(C(=O)c2ccc(F)c(Cl)c2)C1 (configuration not stated)	none (no result: CCR6 antag, APJ antag, APJ ag)
CCOC(=O)c1ccc(S(=O)(=O)N2CCN(C(=O)c3cc4ccccc4o3)CC2)cc1	EBI2 block 91 | EBI2 antag conf 59 | EBI2 ag inactive | bGal counter inactive
COc1cc(C=c2c3ccccc3n3c2cc(-c2ccccc2)[n+]3C)cc(OC)c1OC	none (no result: APJ antag, APJ ag)
CCOc1cccc(-c2nn(-c3ccccc3)cc2/C=C(/C#N)C(=O)NCCCn2ccnc2)c1	EBI2 block 40 | EBI2 antag conf inactive | EBI2 ag inactive | bGal counter inactive
O=C(Nc1ccc(Cl)cc1)N1CCN(c2ccc3nnc(-c4ccc(F)cc4)n3n2)CC1	EBI2 block 48 | EBI2 antag conf inactive | EBI2 ag inactive | bGal counter inactive
COc1cc(/C=C(\C#N)C(=O)c2c(C)[nH]c3ccccc23)cc(OC)c1OC	EBI2 block 44.8 | EBI2 antag conf inactive | EBI2 ag inactive | bGal counter inactive
COc1ccc(CNC(=O)c2ccc(N3CCCC3=O)cc2)cc1	none
CCn1c(SCC(=O)N/N=C/c2ccc(C)o2)nnc1-c1ccccc1	EBI2 block 51.1 | EBI2 antag conf inactive | EBI2 ag inactive | bGal counter inactive
O=C(COc1ccc2ccccc2c1Br)N1CCN(c2ccccn2)CC1	EBI2 block 52.0 | EBI2 antag conf inactive | EBI2 ag inactive | bGal counter inactive
COc1ccc(CCN2C(=O)C(Oc3ccccc3)C2c2ccc3c(c2)OCO3)cc1 (configuration not stated)	EBI2 block 42 | EBI2 antag conf inactive | EBI2 ag inactive | bGal counter inactive
O=C(c1cc2ccccc2o1)N1CCN(c2ccccn2)CC1	EBI2 block 51 | EBI2 antag conf inactive | EBI2 ag inactive | bGal counter inactive
CCN(CC)CCCn1c2c(c(SCC(=O)Nc3ccc(F)c(F)c3)nc1=O)CCC2	none
Cc1nc(NC(=O)C(C)(C)C)sc1C(=O)Cn1cc(CCCC#N)nn1	none (no result: CCR6 antag, APJ antag, APJ ag)
CC(C)[C@H](NC(=O)c1ccccc1)C(=O)OCC(=O)Nc1sccc1C(N)=O	none
O=C(/C=C/c1ccc(F)cc1)NNC(=O)CCN1CCN(Cc2ccccc2)CC1	EBI2 block 42 | EBI2 antag conf inactive | EBI2 ag inactive | bGal counter inactive
CCCOc1ccc(C(=O)Nc2ccc3c(c2)OCO3)cc1	EBI2 block 52 | EBI2 antag conf inactive | EBI2 ag inactive | bGal counter inactive
O=C(COc1ccc(Cl)cc1)N1CCN(Cc2ccc3c(c2)OCO3)CC1	EBI2 block 87 | EBI2 antag conf 61 | EBI2 ag inactive | bGal counter inactive
CN(Cc1ccccc1Br)C(=O)CSc1nnnn1C1CC1	none
O=C(C1=NN(c2ccccc2)C(=O)CC1)N1CCc2ccccc2C1	none
O=C(c1ccccc1)N1CCN(C(=O)c2cc3ccccc3o2)CC1	EBI2 block 70 | EBI2 antag conf 55 | EBI2 ag inactive | bGal counter inactive
